Assay outcomes as filed in PubChem BioAssay.
CHRM4 PAM = positive allosteric modulators of human muscarinic M4 receptor; AID 624126; 0.4% of 360,000 active; P08173; CHO-K1 hM4/Gqi5, Fluo-8 calcium fluorescence, ACh EC20; 0% = ACh EC20, 100% = maximal ACh; activation, % at 3 µM;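 active means activation above its plate's cutoff, the mean activation of sample wells plus 3 SD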
Target sequence (P08173 whole entry, looked up): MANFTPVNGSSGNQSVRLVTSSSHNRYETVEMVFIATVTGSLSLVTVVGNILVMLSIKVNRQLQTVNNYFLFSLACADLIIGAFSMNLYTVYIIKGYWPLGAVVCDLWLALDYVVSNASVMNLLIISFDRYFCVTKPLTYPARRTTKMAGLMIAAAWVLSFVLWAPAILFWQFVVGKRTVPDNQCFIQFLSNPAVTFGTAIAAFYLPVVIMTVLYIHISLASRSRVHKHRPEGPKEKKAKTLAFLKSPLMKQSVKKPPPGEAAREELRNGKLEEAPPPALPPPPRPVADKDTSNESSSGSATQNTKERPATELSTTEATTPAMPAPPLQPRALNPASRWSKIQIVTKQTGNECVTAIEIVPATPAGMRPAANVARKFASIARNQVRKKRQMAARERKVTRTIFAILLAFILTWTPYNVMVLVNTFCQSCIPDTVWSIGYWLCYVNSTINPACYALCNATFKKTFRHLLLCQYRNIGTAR
CHRM4 agonist = agonists of human muscarinic M4 receptor (CHRM4). AID 624127. P08173. activation, % at 3 µM. 0.14% of 360,000 active. CHO-K1 hM4/Gqi5, Fluo-8 calcium fluorescence; vehicle 0%, full acetylcholine response 100%;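 active means activation above the run mean over all test wells plus 3 SD, cut at about 32% in these data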;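 further: peak over basal fluorescence ratio per well then scaled between controls; 0% = DMSO wells and 100% = acetylcholine at EC100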
TAAR1 antagonist = human TAAR1 antagonism; CHO RD-HGA16 TAAR1, Fluo-8 calcium fluorescence, antagonist; inhibition, % at 3 µM; 1.5% of 360,000 active;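 active means inhibition above a per-plate cutoff, the mean inhibition of test compounds on that plate plus 3 SD, cut at about 49% in these data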;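 further: 0% = DMSO plus EC80 beta-PEA response and 100% = DMSO alone without agonist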
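Test system: CHO RD-HGA16 cells bearing hTAAR1 | Reagent: β-PEA, EC80 | Compound dosing: 3 µM, single point | Schedule: Dye loading 75 min at 37 °C, then 30 min room temperature | Signal: Calcium fluorescence with Fluo-8 | Evaluation: Percent inhibition of PEA-evoked calcium signal, max/basal emission ratio | Control set: DMSO-only wells and EC80 β-PEA-stimulated wells | Repeats: Singlicate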
TAAR1 ag = human TAAR1 agonism; Q96RJ0; CHO RD-HGA16 TAAR1, Fluo-8 calcium fluorescence; vehicle wells 0%, saturating PEA agonist 100%; activation, % at 3 µM; 0.99% of 360,000 active;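 active means activation above the mean activation of all test compounds in the run plus 3 SD, cut at about 38% in these data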
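Assay system – CHO-derived RD-HGA16 cells with stable Gα16 and human TAAR1 · Compound dosing – one-point dosing at 3 µM (nominal) · Incubation – 17-24 h seeding, 75 min 37 °C dye, 30 min RT · Measured by – kinetic Fluo-8 calcium fluorescence · Control set – DMSO vehicle as 0%, PEA at EC100 as 100% · Repeats – single well for each compound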
CHRM4 antagonist = antagonists of human muscarinic M4 receptor (CHRM4); AID 624125; P08173; 0.73% of 360,000 active; inhibition, % at 3 µM; CHO-hM4 cells, ACh EC80, Fluo-8 calcium fluorescence;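 active means inhibition above its plate's cutoff, the mean inhibition of sample wells plus 3 SD, cut at about 27% in these data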;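 further: 0% = acetylcholine EC80 with DMSO and 100% = DMSO without agonist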
* marks the source's active call; other numbers are inactive results; nt = no result given. An excerpt weighted towards active compounds, which were near 3% of everything screened.

SMILES | CHRM4 PAM | CHRM4 agonist | TAAR1 antagonist | TAAR1 ag | CHRM4 antagonist
Cc1ccccc1Cn1c(O)c(N=NC(=S)Nc2ccccc2F)c2ccccc21 | 2.2 | -0.5 | 10.7 | -0.7 | 0.6
O=C(Cn1c(=O)oc2cc(S(=O)(=O)N3CCc4ccccc43)ccc21)NC1CCCC1 | 3.4 | 2.9 | 34.4 | 2.6 | -8.3
CC(C)NC(=O)N(C)C[C@@H]1OCc2cnnn2CCCC(=O)N([C@@H](C)CO)C[C@H]1C | 10.8 | 0.8 | -19.2 | 4.8 | -4.2
Cc1c(NC(=S)NC(=O)CC(C)C)c(=O)n(-c2ccccc2)n1C | -24.9 | 1.4 | -8.9 | 1.4 | 79.0*
Cc1ccc(C)c2[nH]c(=O)c(C(c3nnnn3Cc3ccccc3)N3CCc4ccccc4C3)cc12 (configuration not stated) | 5.0 | 4.8 | 41.8 | 48.8* | -5.3
O=C(CN1C(=O)NC2(CCCC2)C1=O)Nc1ccc(F)cc1 | 37.7* | 1.4 | 2.6 | 14.8 | 41.8*
O=C(NCCCCc1ccccc1)c1ccccc1 | 4.6 | 1.9 | -20.4 | 0.3 | -5.1
C/C(=N\NC(=O)c1ccc(Cl)cc1)c1cccs1 | 22.1* | 1.3 | 7.4 | 3.0 | -9.1
CC(=O)Nc1ccc(C(=O)N2CCCC(c3cc(C(=O)NCc4ccccc4)no3)C2)cc1 (configuration not stated) | -1.6 | 1.9 | -2.7 | 0.9 | -11.9
COc1ccc(CCNc2c(N)n(Cc3ccccc3)c(=O)[nH]c2=O)cc1OC | 9.4 | 1.7 | 2.7 | 10.9 | -2.3
OC1(c2cccs2)CN(c2ccc(Br)cc2)C2=[N+]1CCCS2 (configuration not stated) | -13.8 | 0.4 | -13.6 | 11.0 | 27.1*
COc1cccc(-c2cc(C(=O)Nc3ccc(N(C)C(C)=O)cc3)c3cc(Br)ccc3n2)c1 | -10.6 | 11.3 | 60.1* | 7.8 | 23.7
CCN1C(=NCC2CC2)N[C@@H](c2cccc(C(F)(F)F)c2)C(C(=O)OC)=C1C | 2.4 | 3.1 | nt | nt | 2.8
O=C(/C=C/[C@H]1O[C@@H](n2cnc3c(NC(=O)c4ccccc4)ncnc32)[C@H](O)[C@@H]1O)NCC1CCCCC1 | 4.8 | 0.2 | -0.7 | 0.7 | -5.1
CN(C)CCCOC(=O)N1c2ccccc2C=Cc2ccccc21 | -16.6 | 9.3 | -2.4 | 7.6 | 66.6*
CCCN(C(=O)CCc1cn(CCC)c2ccccc12)c1ccc(Oc2cccnc2)cc1 | nt | nt | 43.5 | 0.4 | nt
COc1ccc(OC)c(Nc2nc(NCCO)c3ccccc3n2)c1 | -0.8 | 2.0 | -24.1 | 5.1 | -2.8
CCOc1cc(OCC)cc(C(=O)N2CCC[C@H]2C(=O)N2CCC[C@H]2C(=O)N(C)Cc2ccccc2)c1 | 1.3 | 2.9 | 4.1 | 4.2 | -3.9
COC(=O)[C@]12CCCCC=C1N(CCc1ccc(OC)c(OC)c1)C(=O)[C@H](CC(=O)N1CCCCC1)C2 | -13.1 | 22.1 | 52.1* | 11.7 | -2.9
CCC(=O)Nc1nc2c(c(=O)[nH]1)CCCC2 | 5.4 | 0.6 | 11.8 | 9.0 | -17.1
CCOC(=O)CSc1nc2c(cnn2-c2ccc(C)cc2)c(=O)[nH]1 | 19.1* | 1.0 | 5.3 | 0.9 | -22.2
N#Cc1ccc2nc(-c3ccc(CN4CCC(n5cc(-c6ccccc6)[nH]c5=O)CC4)cc3)c(-c3ccccc3)nc2c1 | nt | nt | 46.1 | 8.2 | nt
CC(C)C1C(=O)N(Cc2cn(Cc3ccco3)nn2)CCS(=O)(=O)N1Cc1ccc(-c2cccc(N(C)C)c2)cc1 (configuration not stated) | 17.8* | -2.4 | -26.4 | 0.4 | -13.5
Clc1ccc(OCc2nnc(SCCN3CCCCC3)n2Cc2ccco2)cc1 | -27.5 | 1.5 | -11.9 | 12.3 | 58.4*
CN1CCN(CCCNC(=O)C2CCN(c3nnc(-n4cccc4)s3)CC2)CC1 | 6.5 | 0.1 | -3.4 | 6.0 | 6.3
SMILES | CHRM4 PAM | CHRM4 agonist | TAAR1 antagonist | TAAR1 ag | CHRM4 antagonist
CC1=C(C(=O)N(C)C)CC(CC(=O)NCCCCc2ccccc2)C(=O)N1CCCN1CCCC1=O (configuration not stated) | 21.9* | 0.8 | -17.8 | 12.2 | -14.6
CCOc1ccc(NS(=O)(=O)c2ccc(C(=O)N(C)CC(=O)Nc3ccc(OC)cc3)cc2)cc1 | 3.7 | 1.2 | -10.9 | 1.6 | -0.5
COc1ccc(CCNS(=O)(=O)c2cc3c4c(c2)C(C)C(=O)N4CCC3)cc1OC (configuration not stated) | 1.9 | 0.8 | 7.3 | 0.0 | 0.5
C[C@@H]1CN([C@@H](C)CO)S(=O)(=O)c2ccc(C#CC(C)(C)O)cc2O[C@H]1CN(C)C(=O)C1CCCCC1 | -2.4 | 12.3 | 28.5 | 11.9 | -10.9
COc1ccc(OC)c(CN2CCN(C(=O)c3ccc(S(=O)(=O)N4CCCCCC4)cc3)CC2)c1 | 2.4 | 12.2 | -15.3 | 1.7 | -29.2
O=C1CCCC2=C1C1c3ccccc3C(=O)N1c1ccc(C(=O)c3ccccc3)cc1N2 (configuration not stated) | -14.1 | 5.6 | 49.5* | 11.6 | 12.6
COCCNC(=O)C(c1ccc(C)cc1)N(C(=O)CCC(=O)Nc1ccccn1)c1ccc(F)cc1 (configuration not stated) | 3.2 | 1.7 | 9.7 | -0.7 | -6.9
O=C(CSc1ncnc2c1cnn2-c1ccccc1)Nc1ccccc1 | -4.8 | -0.4 | 46.4 | 39.5* | 10.0
CC[C@H](C)[C@H]1CNC(=S)N1CC1CCN(CCC23CC4CC(CC(C4)C2)C3)CC1 | -14.9 | 2.3 | -23.8 | 3.6 | 67.1*
O=C(NCC1CCCO1)c1ccc(NC(=O)c2ccc([N+](=O)[O-])cc2)cc1 (configuration not stated) | 13.2* | 5.8 | 3.0 | 3.3 | -9.2
CC(=O)Nc1cc(-c2ccc(CO)cc2)cn2c(-c3ccc(F)c(Cl)c3)cnc12 | 1.4 | 9.6 | 54.1* | 5.2 | 3.6
O=C(COC(=O)c1ccc(O)cc1)Nc1cc(S(=O)(=O)N2CCOCC2)ccc1Cl | -12.2 | 22.8 | 53.3* | 26.8 | 2.2
COc1ccccc1N1CCN(C(=O)c2cn(Cc3ccccc3)nc2-c2cccnc2)CC1 | 14.4 | 9.8 | 19.2 | 46.8* | -5.8
CCN(Cc1ccccc1)Cc1ccc(OCc2ccccc2)cc1 | -13.2 | -2.3 | -8.3 | 6.6 | 26.7*
CCC(C)C(CO)NCCCn1cnc2c(OC)ncnc21 (configuration not stated) | -1.4 | 1.8 | -23.0 | 5.4 | 1.5
COc1ccc(C(=O)NC(=S)NNC(=O)c2ccc(NC(C)=O)cc2)cc1Br | -0.9 | -0.6 | -7.1 | 10.4 | -0.1
CC(C)C[C@H](NC(=O)CC[C@H]1O[C@@H](n2ccc(=O)[nH]c2=O)[C@H](O)[C@@H]1O)C(=O)O | -0.6 | 0.6 | -12.8 | 0.5 | 1.3
Cc1cc(/C=N/n2cnnc2)c(C)n1-c1ccc(OCc2ccccc2F)cc1 | -15.0 | 7.6 | 29.2 | 14.5 | 30.7*
CCOC(=O)CNC(=O)CSc1ncnc2c1cnn2-c1ccc(Cl)cc1 | 5.8 | 1.0 | -9.8 | 14.0 | -13.8
CN(C(=O)c1cc2c(=O)n3ccccc3nc2n1C)C1CCCCC1 | 4.8 | 3.5 | -22.4 | 6.4 | -6.4
S=C(SCc1c(Cl)cccc1Cl)N1CCSCC1 | nt | nt | -21.6 | 0.0 | nt
CCOC(=O)c1c(NC(=O)CN2CCN(S(=O)(=O)c3cc(Cl)ccc3Cl)CC2)sc(C(=O)N(C)C)c1C | -12.7 | 8.1 | 26.2 | -2.4 | 40.5*
